Source: ChEMBL document CHEMBL3407388, “Synthesis, anticancer activity and molecular docking studies on a series of heterocyclic trans-cyanocombretastatin analogues as antitubulin agents” (2015)

Columns and labels:
Assay type in all cases: functional
HT-29 = experiment: Cytotoxicity against human HT-29 cells assessed as growth inhibition after 48 hrs by SRB assay; settings: HT-29, 48 h
Outline: (§1)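 NCI 60-cell panel; compounds passing a single-dose screen (10−5 M, 48 h) were tested at five 10-fold dilutions (10−4 to 10−8 M) with 48 h drug exposure. GI50 is the molar concentration giving 50% reduction in net cell growth relative to cell numbers on day 0.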

IGROV-1 = experiment: Cytotoxicity against human IGROV1 cells assessed as growth inhibition after 48 hrs by SRB assay; settings: IGROV-1, 48 h; outline: as §1
U-251 = experiment: Cytotoxicity against human U251 cells assessed as growth inhibition after 48 hrs by SRB assay; settings: U-251, 48 h
[1] = Cytotoxicity against human OVCAR4 cells assessed as growth inhibition after 48 hrs by SRB assay; settings: OVCAR-4, 48 h; outline: as §1
[2] = Cytotoxicity against human OVCAR3 cells assessed as growth inhibition after 48 hrs by SRB assay; settings: OVCAR-3, 48 h; outline: as §1
DU-145 = experiment: Cytotoxicity against human DU145 cells assessed as growth inhibition after 48 hrs by SRB assay; settings: DU-145, 48 h; outline: as §1
MOLT-4 = experiment: Cytotoxicity against human MOLT4 cells assessed as growth inhibition after 48 hrs by SRB assay; settings: MOLT-4, 48 h; outline: as §1
SF-539 = experiment: Cytotoxicity against human SF539 cells assessed as growth inhibition after 48 hrs by SRB assay; settings: SF-539, 48 h; outline: as §1
LOX IMVI = experiment: Cytotoxicity against human LOXIMVI cells assessed as growth inhibition after 48 hrs by SRB assay; outline: as §1
[3] = Cytotoxicity against human OVCAR8 cells assessed as growth inhibition after 48 hrs by SRB assay; settings: OVCAR-8, 48 h; outline: as §1
SW-620 = experiment: Cytotoxicity against human SW620 cells assessed as growth inhibition after 48 hrs by SRB assay; settings: SW-620, 48 h
[4] = Cytotoxicity against human HCT15 cells assessed as growth inhibition after 48 hrs by SRB assay; settings: HCT-15, 48 h; outline: as §1
MDA-MB-231 = experiment: Cytotoxicity against human MDA-MB-231 cells assessed as growth inhibition after 48 hrs by SRB assay; settings: MDA-MB-231, 48 h; outline: as §1
A498 = experiment: Cytotoxicity against human A498 cells assessed as growth inhibition after 48 hrs by SRB assay; settings: A498, 48 h; outline: as §1
[5] = Cytotoxicity against human UO31 cells assessed as growth inhibition after 48 hrs by SRB assay; settings: UO-31, 48 h
NCI-H460 = experiment: Cytotoxicity against human NCI-H460 cells assessed as growth inhibition after 48 hrs by SRB assay; settings: NCI-H460, 48 h; outline: as §1
HL-60(TB) = experiment: Cytotoxicity against human HL-60(TB) cells assessed as growth inhibition after 48 hrs by SRB assay; settings: HL-60, 48 h
Outline: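 NCI 60-cell panel, leukemia subpanel. Five-dose screen at 10-fold dilutions from 10−4 to 10−8 M with 48 h drug exposure. GI50 is the molar concentration giving 50% reduction in net cell growth compared with cell numbers on day 0.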

SN12C = experiment: Cytotoxicity against human SN12C cells assessed as growth inhibition after 48 hrs by SRB assay; outline: as §1
M14 = experiment: Cytotoxicity against human M14 cells assessed as growth inhibition after 48 hrs by SRB assay; settings: M14, 48 h; outline: as §1
COLO 205 = experiment: Cytotoxicity against human COLO205 cells assessed as growth inhibition after 48 hrs by SRB assay; settings: COLO 205, 48 h; outline: as §1
MCF7 = experiment: Cytotoxicity against human MCF7 cells assessed as growth inhibition after 48 hrs by SRB assay; settings: MCF7, 48 h; outline: as §1
K562 = experiment: Cytotoxicity against human K562 cells assessed as growth inhibition after 48 hrs by SRB assay; settings: K562, 48 h; outline: as §1
NCI-H226 = experiment: Cytotoxicity against human NCI-H226 cells assessed as growth inhibition after 48 hrs by SRB assay; settings: NCI-H226, 48 h; outline: as §1
[6] = Cytotoxicity against human UACC62 cells assessed as growth inhibition after 48 hrs by SRB assay; settings: UACC-62, 48 h
TK-10 = experiment: Cytotoxicity against human TK10 cells assessed as growth inhibition after 48 hrs by SRB assay; settings: TK-10, 48 h
SF-268 = experiment: Cytotoxicity against human SF268 cells assessed as growth inhibition after 48 hrs by SRB assay; settings: SF-268, 48 h; outline: as §1
NCI-H23 = experiment: Cytotoxicity against human NCI-H23 cells assessed as growth inhibition after 48 hrs by SRB assay; settings: NCI-H23, 48 h; outline: as §1
CAKI-1 = experiment: Cytotoxicity against human Caki1 cells assessed as growth inhibition after 48 hrs by SRB assay; settings: CAKI-1, 48 h; outline: as §1
SK-MEL-5 = experiment: Cytotoxicity against human SK-MEL-5 cells assessed as growth inhibition after 48 hrs by SRB assay; settings: SK-MEL-5, 48 h; outline: as §1
SF-295 = experiment: Cytotoxicity against human SF295 cells assessed as growth inhibition after 48 hrs by SRB assay; settings: SF-295, 48 h; outline: as §1
SNB-75 = experiment: Cytotoxicity against human SNB75 cells assessed as growth inhibition after 48 hrs by SRB assay; settings: SNB-75, 48 h
[7] = Cytotoxicity against human PC3 cells assessed as growth inhibition after 48 hrs by SRB assay; settings: PC-3, 48 h; outline: as §1
SNB-19 = experiment: Cytotoxicity against human SNB19 cells assessed as growth inhibition after 48 hrs by SRB assay; settings: SNB-19, 48 h; outline: as §1
[8] = Cytotoxicity against human OVCAR5 cells assessed as growth inhibition after 48 hrs by SRB assay; settings: OVCAR-5, 48 h; outline: as §1
KM12 = experiment: Cytotoxicity against human KM12 cells assessed as growth inhibition after 48 hrs by SRB assay; settings: KM12, 48 h; outline: as §1
786-0 = experiment: Cytotoxicity against human 786-0 cells assessed as growth inhibition after 48 hrs by SRB assay; settings: 786-0, 48 h; outline: as §1
HCC 2998 = experiment: Cytotoxicity against human HCC2998 cells assessed as growth inhibition after 48 hrs by SRB assay; settings: HCC 2998, 48 h; outline: as §1
RPMI-8226 = experiment: Cytotoxicity against human RPMI8226 cells assessed as growth inhibition after 48 hrs by SRB assay; settings: RPMI-8226, 48 h; outline: as §1
MDA-MB-435 = experiment: Cytotoxicity against human MDA-MB-435 cells assessed as growth inhibition after 48 hrs by SRB assay; settings: MDA-MB-435, 48 h; outline: as §1
[9] = Cytotoxicity against human NCI-ADR-RES cells assessed as growth inhibition after 48 hrs by SRB assay; outline: as §1
[10] = Cytotoxicity against human HCT116 cells assessed as growth inhibition after 48 hrs by SRB assay; settings: HCT-116, 48 h; outline: as §1
BT-549 = experiment: Cytotoxicity against human BT549 cells assessed as growth inhibition after 48 hrs by SRB assay; settings: BT-549, 48 h; outline: as §1
SK-OV-3 = experiment: Cytotoxicity against human SKOV3 cells assessed as growth inhibition after 48 hrs by SRB assay; settings: SK-OV-3, 48 h; outline: as §1

SMILES: COc1cc(/C(C#N)=C/c2cc3ccccc3o2)cc(OC)c1OC
- GI50 (HT-29): < 10 nM
- GI50 (IGROV-1): 22 nM
- GI50 (U-251): < 10 nM
- GI50 [1]: 39 nM
- GI50 [2]: < 10 nM
- GI50 (DU-145): < 10 nM
- GI50 (MOLT-4): 47 nM
- GI50 (SF-539): < 10 nM
- GI50 (LOX IMVI): < 10 nM
- GI50 [3]: < 10 nM
- GI50 (SW-620): < 10 nM
- GI50 [4]: < 10 nM
- GI50 (MDA-MB-231): 28 nM
- GI50 (A498): < 10 nM
- GI50 [5]: 2290 nM
- GI50 (NCI-H460): < 10 nM
- GI50 (HL-60(TB)): < 10 nM
- GI50 (SN12C): < 10 nM
- GI50 (M14): < 10 nM
- GI50 (COLO 205): < 10 nM
- GI50 (MCF7): 23 nM
- GI50 (K562): < 10 nM
- GI50 (NCI-H226): < 10 nM
- GI50 [6]: < 10 nM
- GI50 (TK-10): 73600 nM
- GI50 (SF-268): 247 nM
- GI50 (NCI-H23): < 10 nM
- GI50 (CAKI-1): < 10 nM
- GI50 (SK-MEL-5): < 10 nM
- GI50 (SF-295): < 10 nM
- GI50 (SNB-75): < 10 nM
- GI50 [7]: < 10 nM
- GI50 (SNB-19): < 10 nM
- GI50 [8]: 42 nM
- GI50 (KM12): < 10 nM
- GI50 (786-0): < 10 nM
- GI50 (HCC 2998): 10 nM
- GI50 (RPMI-8226): 19 nM
- GI50 (MDA-MB-435): < 10 nM
- GI50 [9]: < 10 nM
- GI50 [10]: < 10 nM
- GI50 (BT-549): 29 nM
- GI50 (SK-OV-3): < 10 nM

SMILES: COc1cc(/C(C#N)=C/c2nc3ccccc3s2)cc(OC)c1OC
- GI50 (HT-29): 37 nM
- GI50 (IGROV-1): 1270 nM
- GI50 (U-251): 1650 nM
- GI50 [1]: 3860 nM
- GI50 [2]: 31 nM
- GI50 (DU-145): 333 nM
- GI50 (MOLT-4): 9200 nM
- GI50 (SF-539): 97 nM
- GI50 (LOX IMVI): 73 nM
- GI50 [3]: 438 nM
- GI50 (SW-620): 38 nM
- GI50 [4]: 45 nM
- GI50 (MDA-MB-231): 992 nM
- GI50 (A498): 198 nM
- GI50 [5]: 83 nM
- GI50 (NCI-H460): 336 nM
- GI50 (HL-60(TB)): 66 nM
- GI50 (SN12C): 515 nM
- GI50 (M14): 193 nM
- GI50 (COLO 205): 36 nM
- GI50 (MCF7): 34 nM
- GI50 (K562): 51 nM
- GI50 (NCI-H226): 844 nM
- GI50 [6]: 52 nM
- GI50 (TK-10): 63 nM
- GI50 (SF-268): 1030 nM
- GI50 (NCI-H23): 3250 nM
- GI50 (CAKI-1): 47 nM
- GI50 (SK-MEL-5): 100 nM
- GI50 (SF-295): 508 nM
- GI50 (SNB-75): 145 nM
- GI50 [7]: 341 nM
- GI50 (SNB-19): 2490 nM
- GI50 [8]: 347 nM
- GI50 (KM12): 278 nM
- GI50 (786-0): 1060 nM
- GI50 (HCC 2998): 297 nM
- GI50 (RPMI-8226): 237 nM
- GI50 (MDA-MB-435): 21 nM
- GI50 [9]: 59 nM
- GI50 [10]: 52 nM
- GI50 (BT-549): 12200 nM
- GI50 (SK-OV-3): 626 nM

SMILES: COc1ccc2[nH]cc(/C=C(\C#N)c3cc(OC)c(OC)c(OC)c3)c2c1
- GI50 (HT-29): 38 nM
- GI50 (IGROV-1): 379 nM
- GI50 (U-251): 50 nM
- GI50 [1]: 1350 nM
- GI50 [2]: 34 nM
- GI50 (DU-145): 153 nM
- GI50 (MOLT-4): 198 nM
- GI50 (SF-539): 71 nM
- GI50 (LOX IMVI): 74 nM
- GI50 [3]: 148 nM
- GI50 (SW-620): 46 nM
- GI50 [4]: 68 nM
- GI50 (MDA-MB-231): 299 nM
- GI50 (A498): 25 nM
- GI50 [5]: 1260 nM
- GI50 (NCI-H460): 37 nM
- GI50 (HL-60(TB)): 59 nM
- GI50 (SN12C): 715 nM
- GI50 (M14): 52 nM
- GI50 (COLO 205): 51 nM
- GI50 (MCF7): 36 nM
- GI50 (K562): 44 nM
- GI50 (NCI-H226): 170 nM
- GI50 [6]: 59 nM
- GI50 (TK-10): 20100 nM
- GI50 (SF-268): 2140 nM
- GI50 (NCI-H23): 101 nM
- GI50 (CAKI-1): 72 nM
- GI50 (SK-MEL-5): 36 nM
- GI50 (SF-295): 42 nM
- GI50 (SNB-75): 43 nM
- GI50 [7]: 54 nM
- GI50 (SNB-19): 89 nM
- GI50 [8]: 516 nM
- GI50 (KM12): 44 nM
- GI50 (786-0): 85 nM
- GI50 (HCC 2998): 119 nM
- GI50 (RPMI-8226): 241 nM
- GI50 (MDA-MB-435): 27 nM
- GI50 [9]: 37 nM
- GI50 [10]: 45 nM
- GI50 (BT-549): 348 nM
- GI50 (SK-OV-3): 56 nM
